Results: ChEMBL document CHEMBL1123287, “7-Aroyl-2,3-dihydrobenzo[b]furan-3-carboxylic acids and 7-benzoyl-2,3-dihydrobenzo[b]thiophene-3-carboxylic acids as analgesic agents” (1986)
Converted amounts (≈) assume the structure as drawn.

Tests used:
Mus musculus [1] = organism: Mus musculus; assay: Analgesic activity tested by phenylquinone induced writhing test in mice; type: functional
[2] = molecular target: T1, Prostaglandin E synthase (Bos taurus) (UniProt Q95L14); assay: Ability to inhibit prostaglandin synthetase ([3H]PGE2 synthesis) from [3H]arachidonic acid in bovine seminal vesicles
T1 sequence (whole entry): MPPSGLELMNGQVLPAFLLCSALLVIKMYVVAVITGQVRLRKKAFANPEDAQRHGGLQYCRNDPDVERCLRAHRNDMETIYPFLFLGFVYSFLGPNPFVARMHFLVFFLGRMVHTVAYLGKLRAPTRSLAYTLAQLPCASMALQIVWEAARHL
In short: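 Formation of [³H]-PGE₂ was measured at no fewer than four compound concentrations, each run in duplicate. ID₅₀, the dose expected to give 50% inhibition of prostaglandin synthesis, was read from dose-response lines.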

Mus musculus [3] = assay: Compound was tested orally for its ability to induce gastric lesions in fasted mice (8-animals per group); type: functional; conditions: Stomach, po
In short: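 Male mice (eight per group) fasted overnight, then dosed orally. Killed 4 h later; stomachs removed, stretched and examined for bleeding mucosal erosions. ED50 is the dose expected to cause observable mucosal damage in 50% of animals, calculated from dose-response lines.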

SMILES | ED50 (Mus musculus [1]) [mg/kg] | ID50 [2] [µg/mL] | ED50 (Mus musculus [3]) [mg/kg]
O=C(c1ccccc1)c1cc(Cl)cc2c1S(=O)(=O)CC2C(=O)O (stereo not given) | > 5 | > 50 | 
O=C(c1ccccc1)c1cc(Cl)cc2c1SCC2C(=O)O (stereo not given) | 0.8 | 0.8 (≈ 2.51 µM) | 23
O=C(c1ccccc1)c1cc(Cl)cc2c1[S+]([O-])CC2C(=O)O (stereo not given) | > 5 | > 50 | 
O=C(c1ccccc1)c1cccc2c1SCC2C(=O)O (stereo not given) | 0.6 | 1.2 (≈ 4.22 µM) | 13
COC(=O)C1COc2c(C(=O)c3ccccc3)cc(Cl)cc21 (stereo not given) | 13 |  | 
O=C(c1ccccc1)c1cc(F)cc2c1OCC2C(=O)O (stereo not given) | 2.9 |  | 
O=C(c1ccccc1)c1cc(Cl)cc2c1OCC2C(=O)O (stereo not given) | 0.8 | 0.25 (≈ 0.826 µM) | 150
O=C(c1ccccc1)c1cc(Br)cc2c1OCC2C(=O)O (stereo not given) | > 5 |  | 
O=C(c1ccccc1)c1cccc2c1OCC2C(=O)O (stereo not given) | 2.8 | 0.7 (≈ 2.61 µM) | 
O=C(c1ccccc1)c1ccc2c(c1)C(C(=O)O)CS2 (stereo not given) | > 10 |  | 
O=C(c1cccs1)c1cc(Cl)cc2c1OCC2C(=O)O (stereo not given) | > 4 |  | 
Cc1cc(C(=O)c2ccccc2)c2c(c1)C(C(=O)O)CO2 (stereo not given) | 1.9 | 2 (≈ 7.08 µM) | 
Cc1cc(CC(=O)O)n(C)c1C(=O)c1ccc(Cl)cc1 [ZOMEPIRAC] | 0.6 | 0.6 (≈ 2.06 µM) | 8
O=C(c1ccccc1)c1cc(Br)cc2c1SCC2C(=O)O (stereo not given) | 1.3 | 1.4 (≈ 3.85 µM) | 
O=C(c1ccc(Cl)cc1)c1cc(Cl)cc2c1OCC2C(=O)O (stereo not given) | > 4 |  | 
O=C(c1ccccc1)c1cccc2c1COC2C(=O)O (stereo not given) | > 16 | 5 (≈ 18.6 µM) | 
